One data set deals with Enterobacter cloacae. The data set can be described thus: Antibacterial activity against Enterobacter cloacae BAA-1154 after 18 to 22 hrs in absence of colistin by broth microdilution method. Type of data set: functional.
Another data set relates to Acinetobacter baumannii. Kind of data set: Antibacterial activity against Acinetobacter baumanii ATCC 19606 after 18 to 22 hrs in presence of 1/4 times MIC colistin by broth microdilution method. Format: functional. The settings on record: ATCC 19606 = CIP 70.34 = JCM 6841. A digest of the protocol: (§1)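 Broth microdilution per CLSI guidelines. Gram-negatives grown in TSB. Each strain tested alone and again with colistin at ¼ × MIC to permeabilize the outer membrane. Plates incubated at 37 °C for 18–22 h. MIC read as the lowest concentration showing no visible growth.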

Another data set concerns Pseudomonas aeruginosa. Kind of data set: Antibacterial activity against Pseudomonas aeruginosa ATCC 15442 after 18 to 22 hrs in presence of 1/4 times MIC colistin by broth microdilution method. Type of data set: functional. A digest of the protocol:
as §1

The subject of data set [1] is Enterococcus faecium. Kind of data set: Bactericidal activity against vancomycin-resistant Enterococcus faecium ATCC 700221 at 4 times MIC after 2 hrs by time-kill assay. Format: functional. A digest of the protocol: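 Late-log cells diluted to ~5 × 10^6 CFU/mL and exposed in triplicate to 4 × MIC, in TSB (E. faecalis HM-201) or BHI (E. faecium ATCC 700221) at 37 °C. Sampled at 0, 2, 4, 6, 8, 10, 12 and 24 h, diluted serially in PBS and plated on TSA or BHI agar. CFU/mL counted after 18–22 h. DMSO served as negative control.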

Data set [2] concerns Enterococcus faecalis. The data set can be described thus: Antibacterial activity against Enterococcus faecalis ATCC 31975 at 4 to 8 times MIC after 48 hrs by broth microdillution method. Type of data set: functional. The essentials:
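Single-step resistance selection. Cultures of 5 × 10^8 to 5 × 10^10 CFU/mL spread on TSA containing compound at 2×, 4× or 8× MIC and incubated aerobically at 37 °C for 48 h. Colony MICs rechecked by broth microdilution. Frequency calculated as resistant colonies per inoculum.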

The subject of data set [3] is Enterococcus faecalis. The data set can be described thus: Antibacterial activity against vancomycin-resistant Enterococcus faecalis ATCC 51299 assessed as ratio of MIC after and before 6 serial passages measured after 18 hrs by broth microdillution method. Format: functional. The essentials:
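Multi-step selection over 14 passages in two weeks. McFarland 0.5 inoculum diluted 1:300 in TSB (E. faecalis) or BHI (E. faecium) to 1 × 10^5 CFU/mL. Each passage reinoculated at ~5 × 10^5 CFU/mL from the sub-inhibitory well of the previous plate. Compounds serially diluted in triplicate, incubated ≥18 h at 37 °C, MIC read visually. Resistance defined as >4-fold MIC rise.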

A further data set relates to Bacillus subtilis. Kind of data set: Antibacterial activity against Bacillus subtilis assessed as pool of membranes at 5 times MIC after 2 hrs in presence of methylsulfonyl methane by phase contrast microscopic analysis. Type of data set: functional. The essentials:
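B. subtilis grown in LB at 37 °C to OD600 ~0.2, then treated at 5 × MIC with MSM for osmotic stabilisation. At 2 h, stained with FM 4-64 (1 μg/mL), DAPI (1 μg/mL) and SYTOX Green (1 μg/mL). Imaged by deconvolution fluorescence and phase contrast microscopy.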

Data set [4] is described as follows: Inhibition of Escherichia coli UPPP expressed in Escherichia coli C41(DE3) using FPP as substrate preincubated for 15 mins followed by substrate addition measured after 20 mins by malachite green assay. A digest of the protocol: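 Purified E. coli UPPP (0.125 μM) preincubated 15 min at room temperature with inhibitor (300 to 0.8 μM) in 50 mM HEPES, 150 mM NaCl, 10 mM MgCl2, 0.02% DDM, pH 7.5. Then 35 μM FPP added, 20 min at 37 °C. Released phosphate measured by malachite green at 620 nm after 30 min. IC50 from dose-response curves. Bacitracin used as control.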

A short description of data set [5]: Inhibition of Escherichia coli UPPS using IPP and FPP as substrate preincubated for 30 mins followed by substrate addition measured after 20 mins by malachite green phosphate assay. A digest of the protocol: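 Purified E. coli UPPS preincubated 30 min at room temperature with inhibitor (200 to 0.2 μM) in 100 mM HEPES, 50 mM NaCl, 0.5 mM MgCl2, 0.02% DDM, pH 7.5. Then 10 μM IPP and FPP added with 0.375 U/mL inorganic phosphatase. Phosphate read by malachite green at 620 nm. IC50 from dose-response curves.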

Data set [6] can be described thus: Induction of proton motive force collapse in Escherichia coli inverted membrane vesicle in presence of ATP-driven PMF generation system by ACMA-based fluorescence assay. Format: functional, cell membranes. A digest of the protocol:
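E. coli inverted membrane vesicles (0.1 mg/mL membrane protein) with 2 μM ACMA and 0.5 mM ATP or succinate, in 10 mM HEPES-KOH, 5 mM MgSO4, 100 mM KCl, pH 7.5. Proton gradient followed by ACMA fluorescence (ex 410/em 480 nm). EC50 taken from dose-response curves. CCCP used as reference uncoupler.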

Data set [7] relates to Enterococcus faecium. The data set can be described thus: Potentiation of vancomycin-induced antibacterial activity against Enterococcus faecium ATCC 700221 assessed as fold reduction in vancomycin MIC preincubated for 30 mins followed by vancomycin addition measured after 18 to 21 hrs. Type of data set: functional. A digest of the protocol: (§2)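 VRE suspensions at 5×10^5 CFU/mL preincubated with compound at ½ × MIC for 30 min at room temperature. […] Fold reduction calculated as vancomycin MIC alone over MIC in combination.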

Data set [8] concerns Enterococcus faecium. Kind of data set: Potentiation of vancomycin-induced antibacterial activity against Enterococcus faecium HM-968 assessed as fold reduction in vancomycin MIC preincubated for 30 mins followed by vancomycin addition measured after 18 to 21 hrs. Format: functional. The essentials:
as §2

Data set [9] relates to Enterococcus faecium. The data set can be described thus: Potentiation of gentamicin-induced antibacterial activity against Enterococcus faecium ATCC 700221 assessed as gentamicin MIC preincubated for 30 mins followed by gentamicin addition measured after 18 to 21 hrs. Type of data set: functional. The essentials: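 Enterococcal suspensions at 5×10^5 CFU/mL preincubated with compound at ½ × MIC for 30 min at room temperature.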

Data set [10] relates to Enterococcus faecalis. The data set can be described thus: Synergistic antimicrobial activity against Enterococcus faecalis ATCC 51299 after 20 hrs in presence of doxycycline by checkerboard assay. Format: functional. A digest of the protocol:
(§3)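 Checkerboard in TSB with a starting inoculum of 1×10^5 CFU/mL. Compound and antibiotic diluted from 2× or 4× MIC along perpendicular axes. Incubated 20 h at 37 °C. ΣFIC calculated: ≤0.5 synergy, >0.5 to <2 additive, 2–4 indifference, >4 antagonism.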

Data set [11] deals with Enterococcus faecalis. The data set can be described thus: Synergistic antimicrobial activity against Enterococcus faecalis ATCC 49533 after 20 hrs in presence of ciprofloxacin by checkerboard assay. Type of data set: functional. The essentials: as §3
Another data set concerns Caenorhabditis elegans. The data set can be described thus: Toxicity in Caenorhabditis elegans AU37 assessed as worm survival at 20 ug/ml after 24 hrs by microscopic analysis. The note with it: caenorhabditis elegans, 24 h. A digest of the protocol:
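Adult C. elegans AU37, 15–20 per well, exposed in triplicate to 10 or 20 μg/mL, with sterile water as negative control. Viability checked by microscopy. Result reported as percent viable worms after 24 h exposure.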

The subject of a further data set is Escherichia coli. Kind of data set: Antibacterial activity against tolC deficient Escherichia coli assessed as formation of spheroplasts at 25 ug/ml after 2 hrs by FM4-64/DAPI/SYTOX green staining-based deconvolution microscopic analysis. Type of data set: functional.

pEC50, pIC50: −log10 of the molar value. In brackets after ≈: the same amount, converted by molar mass. Activity calls are given as the source filed them.

For the compound `CCCCc1ccc(-c2nc(C)c(/C(C)=N/NC(=N)N)s2)cc1`, the results for the MIC with Enterobacter cloacae, in the data set with Acinetobacter baumannii and in the data set on Pseudomonas aeruginosa were 64 µg/mL (≈ 194 µM), 1 µg/mL and 1 µg/mL, respectively. Further, the result in the data set with Enterococcus faecium [1], in the data set with Enterococcus faecalis [2], in the data set on Bacillus subtilis and with Escherichia coli was Active. In addition, in the data set on Enterococcus faecalis [3], the Ratio stood at 1. For the same compound, the pIC50 in [4] was 5.22; in data set [5], 4.72. Also, the pEC50 in data set [6] was 4.92. For the same compound, in the data set with Enterococcus faecium [7], the “fold change (FC)” value amounted to 256. Also, the result in the data set with Enterococcus faecium [8] and in the data set on Enterococcus faecium [9] was inactive. For the same compound, the results for the “fractional inhibitory concentration index (FICI)” value with Enterococcus faecalis [10] and in the data set with Enterococcus faecalis [11] were 2 and 0.63 - 1, respectively. In the data set on Caenorhabditis elegans, the Activity entry is “Non-Toxic”.

The values above are taken from ChEMBL document CHEMBL4028805, “Phenylthiazole Antibacterial Agents Targeting Cell Wall Synthesis Exhibit Potent Activity in Vitro and in Vivo against Vancomycin-Resistant Enterococci” (J Med Chem, 2017).
